Test results published in ChEMBL document CHEMBL1129750, “Bicyclic N-hydroxyurea inhibitors of 5-lipoxygenase: pharmacodynamic, pharmacokinetic, and in vitro metabolic studies characterizing N-hydroxy-N-(2,3-dihydro-6-(phenylmethoxy)-3-benzofuranyl)urea” (J Med Chem, 1996).
Calls of active or inactive are those of the source. No cut-off for these calls is given here.

Tests used:
[1] = biological target: T1, Polyunsaturated fatty acid 5-lipoxygenase (Rattus norvegicus, UniProt P12527); test: Inhibitory activity against rat 5-lipoxygenase by using continuous oxygen consumption assay.
T1 sequence (P12527 whole entry): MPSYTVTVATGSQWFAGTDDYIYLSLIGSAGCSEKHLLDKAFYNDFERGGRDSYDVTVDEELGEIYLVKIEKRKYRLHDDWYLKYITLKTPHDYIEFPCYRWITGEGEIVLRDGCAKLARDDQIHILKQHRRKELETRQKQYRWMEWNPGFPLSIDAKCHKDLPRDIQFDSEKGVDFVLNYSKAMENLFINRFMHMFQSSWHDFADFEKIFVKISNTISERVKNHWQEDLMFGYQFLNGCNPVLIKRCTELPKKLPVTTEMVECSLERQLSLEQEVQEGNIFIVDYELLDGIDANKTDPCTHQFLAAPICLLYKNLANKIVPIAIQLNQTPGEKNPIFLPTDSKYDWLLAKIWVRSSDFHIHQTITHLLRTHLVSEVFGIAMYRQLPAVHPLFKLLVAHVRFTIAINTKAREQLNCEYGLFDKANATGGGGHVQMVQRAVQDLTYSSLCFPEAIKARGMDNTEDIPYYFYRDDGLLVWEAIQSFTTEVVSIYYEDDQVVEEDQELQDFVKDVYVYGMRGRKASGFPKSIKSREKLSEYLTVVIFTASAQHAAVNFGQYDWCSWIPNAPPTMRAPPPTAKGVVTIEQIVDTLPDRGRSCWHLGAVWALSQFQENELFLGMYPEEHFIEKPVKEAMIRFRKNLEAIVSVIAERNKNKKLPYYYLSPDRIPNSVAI
Summary of the method: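 Semipurified cytosolic 5-LO from rat basophilic leukemia (RBL-1) cells; continuous oxygen-electrode assay of oxygen consumption; IC50.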

[2] = biological target: T2, Polyunsaturated fatty acid 5-lipoxygenase (Mus musculus) (UniProt P48999); test: Inhibition of leukotriene formation in A-23187-stimulated mouse whole blood using […] ex vivo, activity expressed as percent of control.; assay type: functional, tissue-based; design: scale not given: the % may be the effect or the level left
T2 sequence (whole entry): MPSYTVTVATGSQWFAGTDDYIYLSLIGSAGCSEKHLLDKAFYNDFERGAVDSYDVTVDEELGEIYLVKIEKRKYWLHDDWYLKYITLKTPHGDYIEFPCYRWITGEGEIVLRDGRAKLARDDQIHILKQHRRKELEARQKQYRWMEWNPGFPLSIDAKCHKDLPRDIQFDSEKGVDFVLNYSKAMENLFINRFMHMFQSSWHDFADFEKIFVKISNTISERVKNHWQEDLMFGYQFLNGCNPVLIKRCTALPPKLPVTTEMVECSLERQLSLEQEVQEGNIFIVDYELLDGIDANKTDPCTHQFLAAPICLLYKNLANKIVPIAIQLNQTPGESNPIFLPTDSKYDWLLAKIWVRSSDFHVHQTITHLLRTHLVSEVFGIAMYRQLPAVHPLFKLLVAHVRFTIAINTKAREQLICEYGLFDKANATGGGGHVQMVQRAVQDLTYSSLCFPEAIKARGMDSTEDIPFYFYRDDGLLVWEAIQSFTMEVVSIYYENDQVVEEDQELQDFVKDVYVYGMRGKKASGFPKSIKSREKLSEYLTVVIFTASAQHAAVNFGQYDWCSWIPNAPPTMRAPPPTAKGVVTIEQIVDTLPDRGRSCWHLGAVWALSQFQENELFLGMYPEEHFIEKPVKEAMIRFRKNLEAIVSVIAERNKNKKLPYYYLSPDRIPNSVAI

Mus musculus [3] = organism: Mus musculus; test: Compound was tested to inhibit Leukotriene formation in A-23187-stimulated mouse whole blood using […] ex vivo; assay type: functional
Mus musculus [4] = test: Maximum inhibition of LTB4 at dose 3 mg/kg in mouse; assay type: functional
Mus musculus [5] = test: Percentage inhibition of LTB4 after 6 hr at dose 3 mg/kg in mouse; NS=No Stastistical Significance; assay type: functional, organism-based; design: dose 3 mg/kg
Mus musculus [6] = test: Compound was tested to inhibit Leukotriene formation in mouse sensitized with 1BD8 cells after 7 hr of compound administration, activity expressed as percent of control; assay type: functional; design: concentration or dose not given beside the values
Mus musculus [7] = organism: Mus musculus; test: Inhibition of Leukotriene formation in mouse adoptive peritoneal anaphylaxis assay ex vivo; assay type: functional
Mus musculus [8] = organism: Mus musculus; test: Compound was tested to inhibit Leukotriene formation in A-23187-stimulated mouse whole blood using […] ex vivo, activity expressed as percent of control; NS=No Stastistical Significance; assay type: functional, organism-based
Mus musculus [9] = organism: Mus musculus; test: Glucuronidation rates in mouse liver microsomes; assay type: functional
Summary of the method: (§1)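 Liver microsomes (fresh male CD-1 mouse >10 weeks, or frozen human donor) at 0.25–1.0 mg/mL protein. Incubated with 2.5 mM substrate, 15 mM [14C]UDP-glucuronic acid, 10 mM MgCl2 and 2% BSA in 100 mM sodium phosphate pH 7.4, at 37 °C for 1–4 h. Stopped with 20% acetonitrile; glucuronide quantified by HPLC. Mean of duplicates.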

Homo sapiens = organism: Homo sapiens; test: Glucuronidation rates in human liver microsomes; assay type: functional; summary of the method: as §1
Canis familiaris = test: Compound was administered intravenously in dog to evaluate plasma clearance values; assay type: ADME, organism-based, Canis lupus familiaris; settings: in vivo, iv
Summary of the method: (§2)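 IV infusion over 15 min via saphenous (monkey) or cephalic (dog) vein catheter, 1–1.4 mg/kg in 7.5% (w/v) aqueous (2-hydroxypropyl)-β-cyclodextrin; male cynomolgus monkeys and beagle dogs, N = 3. Chilled plasma analysed by HPLC. Noncompartmental parameters were estimated per animal and then averaged. CLp = dose/AUC, with AUC by linear/log-linear trapezoidal rule.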

[10] = Compound was administered intravenously in monkey to evaluate plasma clearance values; assay type: ADME, organism-based; settings: simiiformes, plasma, iv; read-out: Clp; summary of the method: as §2
[11] = Compound was administered intravenously in mouse to evaluate plasma clearance values; assay type: ADME, organism-based; settings: iv, read-out: Clp
Summary of the method: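 Male CD-1 mice given 0.5 mg/kg IV by lateral tail vein over 5–10 s, in ethanol/propylene glycol 30:70 v/v; N = 3 per time point with terminal sampling under ether. Plasma HPLC, LOQ 0.05 μg/mL. Mean concentration per time point before noncompartmental analysis. Half-life from slope of log-concentration profile; CLp = dose/AUC.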

[12] = Mus musculus, Blood, read-out: ED50

Structure (SMILES)	IC50 [1] [nM]	Activity [2] [%]	other results
NC(=O)N(O)C1CCc2cccc(Oc3ccccc3)c21 (stereo not given)	5600	–	–
NC(=O)N(O)C1COc2ccc(Oc3ccccc3)cc21 (stereo not given)	3500	-64	ED50 (Mus musculus [3]; [12]): 1.9 mg/kg; Max inhibition (Mus musculus [4]): 67; inhibition (Mus musculus [5]): inactive
COc1ccc(COc2ccc3c(c2)OCC3N(O)C(N)=O)cc1 (stereo not given)	2700	-73	ED50 (Mus musculus [3]; [12]): 9.8 mg/kg
Cc1c2n(c3ccc(Oc4ccccc4)cc13)CCC2N(O)C(N)=O (stereo not given)	–	-26	–
NC(=O)N(O)C1CCn2c1cc1ccccc12 (stereo not given)	10000	-74	–
CCc1ccc2c(c1)cc1n2CCC1N(O)C(N)=O (stereo not given)	–	–	Activity (Mus musculus [8]): inactive
NC(=O)N(O)C1COc2cc(OCc3ccccc3)ccc21 (single isomer, unassigned; (-))	–	–	Rate of formation (nM (mg of protein)-1) (Mus musculus [9]): 5.9; Rate of formation (nM (mg of protein)-1) (Homo sapiens): 60.3
NC(=O)N(O)C1COc2cc(Oc3ccccc3)ccc21 (stereo not given)	3300	-56	–
NC(=O)N(O)C1COc2cc(OCc3ccccc3)ccc21 (single isomer, unassigned; (+))	–	–	Clp (Canis familiaris): 3.5 mL/min; clearance [10]: 6.1 mL/min; clearance [11]: 8.6 mL/min; ED50 (Mus musculus [3]): 0.9 mg/kg
NC(=O)N(O)C1CCCc2ccccc21 (stereo not given)	29000	-30	–
NC(=O)N(O)C1COc2c1ccc1ccccc21 (stereo not given)	4200	–	–

Second part, led by results:

IC50 [1] [nM]	Activity [2] [%]	Structure (SMILES)	other results
3000	-52	NC(=O)N(O)C1CCCc2cc(-c3ccccc3)ccc21 (stereo not given)	–
–	-85	NC(=O)N(O)C1CCc2cc(OCc3ccccc3)ccc21 (stereo in doubt; 2a)	–
880	–	NC(=O)N(O)C1CCc2cc(OCc3ccccc3)ccc21 (single isomer, unassigned; (+))	–
2200	-70	NC(=O)N(O)C1CCCc2cc(OCc3ccc(Cl)cc3)ccc21 (stereo not given)	Activity (Mus musculus [6]): 0%; ED50 (Mus musculus [3]; [12]): 4.5 mg/kg; ED50 (Mus musculus [7]; Mus musculus): 4.5 mg/kg
650	-68	NC(=O)N(O)C1CCn2c1cc1cc(OCc3ccccc3)ccc12 (stereo not given)	Activity (Mus musculus [6]): -8%; ED50 (Mus musculus [3]; [12]): 1.8 mg/kg; ED50 (Mus musculus [7]): 1.8 mg/kg
500	-81	COc1ccc(COc2ccc3c(c2)CCCC3N(O)C(N)=O)cc1 (stereo not given)	Activity (Mus musculus [6]): -13%; ED50 (Mus musculus [3]; [12]): 4.8 mg/kg; ED50 (Mus musculus [7]; Mus musculus): 4.8 mg/kg
840	-57	NC(=O)N(O)C1CCCc2c(Oc3ccccc3)cccc21 (stereo not given)	–
–	0.9	NC(=O)N(O)C1CCc2cc(OCc3ccccc3)ccc21 (stereo in doubt; (-)2a)	–
1400	–	COc1ccc(COc2ccc3c(c2)CCC3N(O)C(N)=O)cc1 (stereo not given)	Activity (Mus musculus [8]): inactive
1000	–	NC(=O)N(O)C1CCCc2ccc(OCc3ccccc3)cc21 (stereo not given)	Activity (Mus musculus [8]): inactive
